Experiment [1] has as its target T1, 5-hydroxytryptamine receptor 1A (Rattus norvegicus, UniProt P19327).
T1 sequence (P19327 whole entry): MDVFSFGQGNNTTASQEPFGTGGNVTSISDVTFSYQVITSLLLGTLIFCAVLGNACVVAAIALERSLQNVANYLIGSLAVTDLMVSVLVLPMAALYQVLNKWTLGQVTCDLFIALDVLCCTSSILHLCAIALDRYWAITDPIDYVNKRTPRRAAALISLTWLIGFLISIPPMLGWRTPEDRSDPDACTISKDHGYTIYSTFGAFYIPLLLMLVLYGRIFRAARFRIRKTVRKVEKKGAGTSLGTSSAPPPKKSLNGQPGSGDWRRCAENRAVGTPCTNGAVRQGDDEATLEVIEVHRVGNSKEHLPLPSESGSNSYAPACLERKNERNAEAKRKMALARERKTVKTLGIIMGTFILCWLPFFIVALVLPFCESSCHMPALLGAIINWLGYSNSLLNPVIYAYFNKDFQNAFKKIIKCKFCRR
As to the kind of experiment: Tested in vitro for binding affinity by measuring its ability to inhibit [3H]8-OH-DPAT binding at 5-hydroxytryptamine 1A receptor in rat cerebral cortex membranes. The format is cell membranes. A digest of the protocol: (§1)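 Rat cortex homogenized in ice-cold 50 mM Tris-HCl (pH 7.7), spun at 28000g, washed twice, preincubated 37 °C 10 min, resuspended in Tris/5 mM MgSO4/0.5 mM EDTA (pH 7.4). About 1 mg protein incubated 15 min at 37 °C with 0.6 nM [3H]-8-OH-DPAT and competitor, in buffer with 10 nM clonidine and 30 nM prazosin. Nonspecific binding: 10 μM 5-HT. Prescreen at 10^-6 M; curves run if displacement ≥55%.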

Experiment [2] deals with T2, Adrenergic receptor alpha-1 (Rattus norvegicus, UniProt P15823+P23944+P43140).
T2 sequence (P15823 whole entry): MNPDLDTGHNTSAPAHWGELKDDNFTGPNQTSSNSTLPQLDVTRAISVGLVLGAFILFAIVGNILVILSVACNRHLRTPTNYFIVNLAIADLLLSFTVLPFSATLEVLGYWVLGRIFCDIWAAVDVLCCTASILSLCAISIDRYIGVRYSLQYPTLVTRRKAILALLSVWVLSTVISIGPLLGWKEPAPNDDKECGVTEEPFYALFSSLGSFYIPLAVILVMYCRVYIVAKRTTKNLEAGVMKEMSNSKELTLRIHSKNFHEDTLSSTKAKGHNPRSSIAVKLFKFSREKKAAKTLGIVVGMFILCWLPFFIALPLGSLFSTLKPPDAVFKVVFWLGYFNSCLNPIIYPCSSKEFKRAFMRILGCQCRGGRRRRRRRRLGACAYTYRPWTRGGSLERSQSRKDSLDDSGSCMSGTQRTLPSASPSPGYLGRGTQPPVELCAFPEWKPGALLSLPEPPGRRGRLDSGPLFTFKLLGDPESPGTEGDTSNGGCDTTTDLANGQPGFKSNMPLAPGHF
T2 sequence (P23944 whole entry): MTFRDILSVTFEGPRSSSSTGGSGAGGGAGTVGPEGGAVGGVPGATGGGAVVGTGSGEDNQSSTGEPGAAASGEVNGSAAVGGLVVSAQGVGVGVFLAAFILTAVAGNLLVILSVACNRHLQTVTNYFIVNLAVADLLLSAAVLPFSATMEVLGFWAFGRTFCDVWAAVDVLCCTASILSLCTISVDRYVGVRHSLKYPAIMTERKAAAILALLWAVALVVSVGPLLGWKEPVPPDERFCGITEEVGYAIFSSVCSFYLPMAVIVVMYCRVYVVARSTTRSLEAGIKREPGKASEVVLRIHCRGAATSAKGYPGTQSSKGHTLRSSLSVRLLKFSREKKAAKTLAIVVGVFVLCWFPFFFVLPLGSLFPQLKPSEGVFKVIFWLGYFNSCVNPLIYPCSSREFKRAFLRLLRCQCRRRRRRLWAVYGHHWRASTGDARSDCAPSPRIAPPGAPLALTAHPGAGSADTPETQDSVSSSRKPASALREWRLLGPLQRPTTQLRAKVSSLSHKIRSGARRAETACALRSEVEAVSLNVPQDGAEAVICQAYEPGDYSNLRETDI
T2 sequence (P43140 whole entry): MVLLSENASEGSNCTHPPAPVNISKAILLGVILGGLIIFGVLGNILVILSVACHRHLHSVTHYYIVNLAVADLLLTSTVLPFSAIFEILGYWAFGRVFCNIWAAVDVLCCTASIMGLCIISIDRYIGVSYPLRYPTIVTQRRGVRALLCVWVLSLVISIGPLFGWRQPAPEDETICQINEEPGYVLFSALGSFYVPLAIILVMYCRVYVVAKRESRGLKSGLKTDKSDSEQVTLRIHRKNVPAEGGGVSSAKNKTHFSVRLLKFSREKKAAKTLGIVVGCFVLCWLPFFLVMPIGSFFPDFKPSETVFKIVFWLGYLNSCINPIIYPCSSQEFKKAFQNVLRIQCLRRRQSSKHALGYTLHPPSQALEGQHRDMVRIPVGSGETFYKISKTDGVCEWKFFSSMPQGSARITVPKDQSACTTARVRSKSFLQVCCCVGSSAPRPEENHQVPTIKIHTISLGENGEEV
As to the kind of experiment: Tested in vitro for binding affinity by measuring its ability to inhibit [3H]prazosin binding at alpha-1 adrenergic receptor in rat cerebral cortex membranes. The class given is cell membranes. In short, it runs like this: (§2)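 Rat cerebral cortex homogenized in ice-cold 50 mM Tris-HCl/10 mM MgCl2 (pH 7.7), centrifuged at 30000g, washed twice. About 250 μg membrane protein incubated at 25 °C for 30 min with 0.2 nM [3H]prazosin plus several competitor concentrations. Compounds first screened at 10^-6 M; dose-response curves done where displacement reached ≥55%.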

Experiment [3] concerns the target T1, 5-hydroxytryptamine receptor 1A. The experiment is described as follows: In vitro binding affinity against 5-hydroxytryptamine 1A receptor of rat cerebral cortex using [3H]8-OH-DPAT as radioligand. The format is tissue-based. In short, it runs like this: as §1
Experiment [4] concerns the target T2, Adrenergic receptor alpha-1. The experiment is described as follows: In vitro binding affinity against alpha-1 adrenergic receptor of rat cerebral cortex using [3H]prazosin as radioligand. The class given is tissue-based. A digest of the protocol: as §2

The Ki is a measure of affinity in units of concentration, obtained from inhibition or displacement.

`CC(C)C(=O)Nc1cccc(N2CCN(CCCCN3C(=O)C4CCCN4C3=O)CC2)c1.Cl` (stereo not drawn): the Ki is 0.102 µM in experiment [1] and > 10 µM in experiment [2].

As to `O=C1C2CCCCN2C(=O)N1CCN1CCN(c2ccc(F)cc2)CC1` (stereo not drawn), the affinity in experiment [1], expressed as Ki, was 19.3 µM.

In experiment [1], `O=C1C2CCCCN2C(=O)N1CCN1CCN(c2ccccc2)CC1` (stereo not drawn) returned a Ki of 1.35 µM.

As to `COc1ccccc1N1CCN(CN2C(=O)C3CCCCN3C2=O)CC1` (stereo not drawn), in experiment [3], the Ki was determined as 0.0311 µM.

The molecule `O=C1C2CCCCN2C(=O)N1CN1CCN(c2cccc(C(F)(F)F)c2)CC1` (stereo not drawn) returned a Ki in experiment [4] of 3.296 µM. This counts as single-digit micromolar.

For `O=C1C2CCCN2C(=O)N1CN1CCN(c2ccc([N+](=O)[O-])cc2)CC1` (stereo not drawn), the figures for the Ki in experiment [4] and in experiment [3] were 260 µM and 6.1 µM, respectively.

Consider `O=C1C2CCCN2C(=O)N1CCN1CCN(c2ccccc2)CC1` (stereo not drawn), for which, in experiment [1], the affinity corresponds to a Ki of 7.55 µM.

As for `Nc1ccc(N2CCN(CCCCN3C(=O)C4CCCN4C3=O)CC2)cc1` (stereo not drawn), the Ki in experiment [1] was > 10 µM.

On to `O=C1C2CCCCN2C(=O)N1CCCN1CCN(c2ccc([N+](=O)[O-])cc2)CC1` (stereo not drawn), for which the values for the inhibitory constant (Ki) in experiment [1] and in experiment [2] were 30.6 µM and 6.652 µM, respectively.

Take `O=C1C2CCCCN2C(=O)N1CCN1CCN(c2ccc([N+](=O)[O-])cc2)CC1` (stereo not drawn): the Ki in experiment [1] stood at 93.6 µM; in experiment [2] it was 199 µM.

The molecule `O=C1C2CCCCN2C(=O)N1CCN1CCN(c2cccc(C(F)(F)F)c2)CC1` (stereo not drawn) displayed a Ki in experiment [2] of 4.325 µM. That is a single-digit micromolar value.

`O=C1C2CCCCN2C(=O)N1CN1CCN(c2ccccc2)CC1` (stereo not drawn) returned a Ki in experiment [4] of 2.075 µM.

As to `O=C1C2CCCN2C(=O)N1CN1CCN(c2ccc(F)cc2)CC1` (stereo not drawn), the Ki in experiment [4] came to 1.193 µM.

Consider `O=C1C2CCCN2C(=O)N1CN1CCN(c2cccc(C(F)(F)F)c2)CC1` (stereo not drawn), for which the Ki in experiment [4] came to 3.296 µM.

Take `O=C1C2CCCN2C(=O)N1CCN1CCN(c2ccc(F)cc2)CC1` (stereo not drawn): in experiment [1], the affinity, expressed as Ki, was 23.9 µM. That is a double-digit micromolar value.

In experiment [2], `O=C1C2CCCN2C(=O)N1CCCN1CCN(c2ccc([N+](=O)[O-])cc2)CC1` (stereo not drawn) had a Ki of 7.533 µM.

Molecule `O=C1C2CCCN2C(=O)N1CN1CCN(c2ccccc2)CC1` (stereo not drawn) showed a Ki in experiment [4] of 2.588 µM.

For the molecule `O=C1C2CCCN2C(=O)N1CCN1CCN(c2ccc([N+](=O)[O-])cc2)CC1` (stereo not drawn), the results for the inhibitory constant (Ki) in experiment [1] and in experiment [2] were 501 µM and 260 µM, respectively.

As to `O=C1C2CCCN2C(=O)N1CCCN1CCN(c2ccc(F)cc2)CC1` (stereo not drawn), the Ki in experiment [1] is 1.18 µM.

For the molecule `O=C1C2CCCCN2C(=O)N1CN1CCN(c2ccc([N+](=O)[O-])cc2)CC1` (stereo not drawn), the inhibition constant Ki in experiment [4] was determined as 260 µM; in experiment [3], 5.97 µM.

For `O=C1C2CCCN2C(=O)N1CCCCN1CCN(c2ccc([N+](=O)[O-])cc2)CC1` (stereo not drawn), the Ki in experiment [1] was 23.9 µM.

In experiment [2], `O=C1C2CCCN2C(=O)N1CCN1CCN(c2cccc(C(F)(F)F)c2)CC1` (stereo not drawn) gave a Ki of 3.935 µM.

(Values after ChEMBL document CHEMBL1130040, “Synthesis and structure-activity relationships of a new model of arylpiperazines. 2. Three-dimensional quantitative structure-activity relationships of hydantoin-phenylpiperazine derivatives with affinity for 5-HT1A and alpha 1 receptors. A comparison of CoMFA models” (J Med Chem, 1997).)
